# Data as given in article PMC2978023 (Journal of immunology (Baltimore, Md. : 1950), 2008).
# Where “and” joins values, the source holds several entries; their conditions need not be identical. Identical values can stand only once.
# Legend:
# Bax [1] = experiment: Bax cleavage in PMN lysates, Western blot; type: cell-based, human; settings: PMN lysate, 16 h; proteins 1 μM, peptides 100 μM; six donors
# caspase-8 [2] = experiment: Caspase-8 cleavage in PMN lysates, Western blot; type: cell-based, human; settings: PMN lysate, 16 h; proteins 1 μM, peptides 100 μM; six donors
# caspase-3 [3] = experiment: Caspase-3 cleavage in PMN lysates, Western blot; type: cell-based, human; settings: PMN lysate, 16 h; proteins 1 μM, peptides 100 μM; six donors
# Akt [4] = experiment: Akt phosphorylation in PMNs, Western blot; type: cell-based, human; settings: PMN stimulated with 1 nM PMA, 30 min, 37 °C; proteins 1 μM, peptides 100 μM
# Outline: (§1)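 Human PMNs stimulated with 1 nM PMA were incubated with ligands for 30 min at 37°C in HBSS with 1 mM CaCl₂, 1 mM MgCl₂, 0.1% BSA, pH 7.4. Cells were lysed in ice-cold Tris/EDTA/detergent buffer with phosphatase and protease inhibitors. Equal protein was immunoblotted for phospho- and total Akt or ERK1/2, with actin. Inhibition arm: 20 min pretreatment at 37°C with 10 μM Akt inhibitor, 50 μM PD98059, 50 nM NIF, or F(ab′)₂ anti-αM or anti-MHC-1 (20 μg/ml), then 1 μM Plg.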
# ERK1/2 [5] = experiment: ERK1/2 phosphorylation in PMNs, Western blot; type: cell-based, human; settings: PMN stimulated with 1 nM PMA, 30 min, 37 °C; proteins 1 μM, peptides 100 μM
# Outline: as §1
# αMβ2 = αMβ2 clustering on PMNs, fluorescence microscopy; type: cell-based, human; settings: 4 h, 37 °C; proteins 1 μM, peptides 100 μM; anti-αM OKMI staining; four donors
# Outline: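 Human PMNs were exposed to ligands (proteins 1 μM, peptides 100 μM) for 4 h at 37°C, or to 1 μM Plg together with clustering inhibitors at the final concentrations used in apoptosis assays. Cells were fixed in 4% paraformaldehyde and stained with anti-αM mAb OKMI plus Alexa 488 goat anti-mouse IgG. They were cytospun, mounted and imaged by fluorescence microscopy (×40/0.7 NA); PMNs came from four donors.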
# [6] = target: recombinant purified integrin αMβ2 (Homo sapiens, UniProt P05107+P11215); experiment: Solid-phase binding to purified αMβ2; settings: higher for Plg than for Ang(1–4)
# Sequence of recombinant purified integrin αMβ2 (P05107 23-769, other chains not shown): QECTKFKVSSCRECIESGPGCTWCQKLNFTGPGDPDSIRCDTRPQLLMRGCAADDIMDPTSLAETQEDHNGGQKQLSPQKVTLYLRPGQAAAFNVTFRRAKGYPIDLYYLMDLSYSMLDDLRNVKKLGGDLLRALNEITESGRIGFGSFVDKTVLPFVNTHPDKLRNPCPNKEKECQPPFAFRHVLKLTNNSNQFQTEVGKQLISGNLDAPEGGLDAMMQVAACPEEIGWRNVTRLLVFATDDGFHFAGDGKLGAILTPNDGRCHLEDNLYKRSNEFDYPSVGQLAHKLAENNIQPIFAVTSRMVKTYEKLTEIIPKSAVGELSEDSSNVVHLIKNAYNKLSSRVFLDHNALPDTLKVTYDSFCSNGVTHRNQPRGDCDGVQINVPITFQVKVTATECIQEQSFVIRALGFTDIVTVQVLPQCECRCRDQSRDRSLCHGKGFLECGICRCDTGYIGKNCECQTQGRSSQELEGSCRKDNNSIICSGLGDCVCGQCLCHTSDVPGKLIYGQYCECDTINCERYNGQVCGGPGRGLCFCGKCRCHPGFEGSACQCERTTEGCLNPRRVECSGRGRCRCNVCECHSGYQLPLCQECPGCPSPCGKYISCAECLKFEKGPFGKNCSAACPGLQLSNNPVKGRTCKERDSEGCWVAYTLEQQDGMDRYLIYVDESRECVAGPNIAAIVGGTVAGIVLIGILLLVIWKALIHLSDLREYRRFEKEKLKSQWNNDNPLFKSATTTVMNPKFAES
# Outline: (§2)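 Purified recombinant αMβ2, αM or β2 (from HEK293 lines) was coated overnight at 4°C in TBS with 10 mM n-octyl-β-D-glucopyranoside and postcoated with 0.5% PVP for 1 h at 37°C. Biotinylated Plg or Ang(1–4) (0–10 μM) was bound for 2 h at 37°C in the same buffer plus 1 mM CaCl₂/MgCl₂. Binding was detected with alkaline phosphatase–avidin and pNPP at A405. Kd came from a one-site binding fit.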
# [7] = target: recombinant purified β2 subunit (Homo sapiens, UniProt P05107); experiment: Solid-phase binding to purified β2 subunit; settings: solid-phase binding, αM versus β2
# Sequence of recombinant purified β2 subunit (P05107 23-769): as the sequence (P05107 23-769, other chains not shown) above
# Outline: as §2
# αMβ2 on K562 cells = experiment: Soluble ligand binding to K562 cells expressing αMβ2, FACS; parameters: species or system human; settings: 40 min, 37 °C
# Outline: (§3)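 Transiently transfected K562 cells were incubated with soluble Alexa 488-labelled Plg or Ang(1–4) for 40 min at 37°C in HBSS containing 1 mM CaCl₂ and 1 mM MgCl₂. Cells were washed twice and bound ligand was quantified by FACS; three independent experiments. For inhibition, cells were pretreated for 20 min at 37°C with function-blocking anti-αM or anti-β2 mAbs (20 μg/ml) or NIF (20 nM).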
# αM subunit on K562 cells = experiment: Soluble ligand binding to K562 cells expressing αM, FACS; parameters: species or system human; settings: 40 min, 37 °C
# Outline: as §3
# β2 subunit on K562 cells = experiment: Soluble ligand binding to K562 cells expressing β2, FACS; parameters: species or system human; settings: 40 min, 37 °C
# Outline: as §3
# [8] = test system: mock-transfected K562 cells; experiment: Apoptosis of mock-transfected K562 cells, annexin V, FACS; type: cell-based, human; settings: 16 h, 37 °C; proteins 1 μM, peptides 100 μM; no ligand 81 ± 8; mean ± SEM, n = 5
# [9] = test system: αM^(Ile316→Gly)β2 on K562 cells; experiment: Adhesion of K562 cells expressing αM^; type: cell-based, human; settings: K562 αM^(Ile316→Gly)β2, data not shown
# Bax [10] = experiment: Bax cleavage in K562 cell lysates, Western blot; type: cell-based, human; settings: K562 αMβ2 transfectants, 24 h, 37 °C; proteins 1 μM, peptides 100 μM
# caspase-3 [11] = experiment: Caspase-3 cleavage in K562 cell lysates, Western blot; type: cell-based, human; settings: K562 αMβ2 transfectants, 24 h, 37 °C; proteins 1 μM, peptides 100 μM
# caspase-8 [12] = experiment: Caspase-8 cleavage in K562 cell lysates, Western blot; type: cell-based, human; settings: K562 αMβ2 transfectants, 24 h, 37 °C; proteins 1 μM, peptides 100 μM
# Akt [13] = experiment: Akt phosphorylation in transfected K562 cells, Western blot; type: cell-based, human; settings: 37 °C
# Outline: (§4)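 Transiently transfected K562 cells (αM, β2, αMβ2 or mock) were exposed to ligands for 30 min at 37°C and lysed in ice-cold buffer. Equal protein was run on SDS-PAGE and blotted with the PathScan Multiplex Western Cocktail I, then reprobed for total ERK1/2; blots shown are representative of three experiments.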
# ERK1/2 [14] = experiment: ERK1/2 phosphorylation in transfected K562 cells, Western blot; type: cell-based, human; settings: 37 °C
# Outline: as §4
# apoptotic PMNs = experiment: Competition with annexin V-FITC binding to apoptotic PMNs; type: cell-based, human; settings: 0–10 μM, data not shown
# human PMNs = settings: Plg 1 μM, 16 h, 37 °C; media alone 90 ± 21; mean ± SEM, n = 6
substance,measurement,setting,value
plasminogen [Plg],22-kDa Bax fragment,Bax [1],absent
same,caspase-8 fragment,caspase-8 [2],absent
same,18-kDa caspase-3 fragment,caspase-3 [3],absent
same,Akt phosphorylation,Akt [4],robust Akt phosphorylation
same,ERK1/2 activation,ERK1/2 [5],induced ERK1/2 activation
same,αMβ2 macroclusters on PMN surface,αMβ2,detected
same,affinity of αMβ2 for Plg relative to Ang(1–4),[6],~ 10 fold
same,recognition by individual integrin subunits (in words),[7],interacted with the individual αM and β2 subunits with similar affinities
same,"soluble ligand binding, αMβ2 cells (in words)",αMβ2 on K562 cells,bound both ligands
same,"soluble ligand binding, αM cells (in words)",αM subunit on K562 cells,bound both ligands
same,"soluble ligand binding, β2 cells (in words)",β2 subunit on K562 cells,bound soluble Plg
same,"K562 early/late apoptosis (% annexin V+ cells), mock",[8],78 ± 10%
same,adhesion to Plg versus wild type,[9],enhanced adhesion to Plg
same,"Bax cleavage product, αMβ2 cells",Bax [10],not detected
same,"caspase-3 cleavage product, αMβ2 cells",caspase-3 [11],not detected
same,"caspase-8 cleavage product, αMβ2 cells",caspase-8 [12],not detected
same,"Akt phosphorylation, αM, β2 and mock cells","Akt [13]; K562 expressing αM or β2, or mock-transfected, 30 min",not in K562 cells expressing the individual αM or β2 subunits (Fig. 6A) or mock-transfected cells
same,"Akt activation, tailless and chimeric αMβ2","Akt [13]; K562 expressing αM(1119Δ)β2, αMβ2(728Δ) or αM/αLβ2, Plg, 30 min",no Akt activation could be detected
same,"Akt phosphorylation, αMβ2 cells","Akt [13]; K562 expressing αMβ2, 30 min",robust Akt phosphorylation
same,"ERK1/2 activation, αM cells","ERK1/2 [14]; K562 expressing αM, 30 min",strongly induced
same,"ERK1/2 activation, αMβ2 cells","ERK1/2 [14]; K562 expressing αMβ2, 30 min",strongly induced
same,"ERK1/2 phosphorylation, mock and β2 cells","ERK1/2 [14]; K562 mock or expressing β2, 30 min",poorly induced
same,competition with annexin V-FITC binding,apoptotic PMNs,did not compete with annexin V-FITC binding at any concentration tested
same,"PMN early/late apoptosis (% annexin V+ cells), Plg alone",human PMNs,32 ± 10% and 32 ± 105%
